# Test results reported in ChEMBL document CHEMBL4715683, “Discovery and characterization of a novel peptide inhibitor against influenza neuraminidase” (RSC Med Chem, 2020).
# Activity calls are given as the source filed them. The rule behind the calls is not given here.
# Experiments:
# [1] = tested on: Influenza A virus; assay: Antiviral activity against Influenza A virus (H1N1) infected in BALB/c mouse assessed as animal survival rate at 1 mg/kg/day, iv administered for 7 days and monitored for 15 days relative to control; format: functional; settings: time 7 day
# In short: (§1)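 Six-week-old male Balb/c mice, randomised into normal, PBS control and treated groups. Dosing began 4 h after H1N1 inoculation: peptide at 1 mg kg−1 per day or oseltamivir carboxylate at 50 mg kg−1 per day, iv once daily for seven days. Body weight and mortality were followed for 15 consecutive days; n = 6.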
# [2] = tested on: Influenza A virus; assay: Antiviral activity against Influenza A virus (H1N1) infected in dog MDCK cells assessed as inhibition of virus-induced cytopathic effect treated 1 hr post infection and measured after 48 hrs by CCK-8 assay; format: functional, organism-based
# [3] = tested on: Influenza A virus; assay: Antiviral activity against Influenza A virus (H1N1) infected in BALB/c mouse assessed as reduction in lung index at 1 mg/kg/day, iv administered for 7 days and measured after 15 days; format: functional, organism-based; settings: time 7.0 day
# [4] = tested on: Influenza A virus; assay: Antiviral activity against Influenza A virus H5N1 infected in dog MDCK cells assessed as inhibition of virus-induced cytopathic effect treated 1 hr post infection and measured after 48 hrs by CCK-8 assay; format: functional, organism-based
# [5] = tested on: Influenza A virus; assay: Antiviral activity against Influenza A virus (H1N1) infected in BALB/c mouse assessed as decrease in INFgamma expression at 1 mg/kg/day, iv measured on day 2 and day 4 by ELISA; format: functional, organism-based; settings: time 2-4 day
# In short: (§2)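 Balb/c mice were infected with H1N1 and treated iv once daily for seven days (peptide 1 mg kg−1 per day, starting 4 h post-inoculation), with PBS control and healthy groups. Serum was taken on days 2 and 4 post-inoculation. TNF-α, IL-6 and IFN-γ were measured by ELISA at A450. n = 6; Student's t test against the normal group.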
# [6] = tested on: HEK-293T; assay: Cytotoxicity against human HEK293T cells at 50 uM incubated for 48 hrs by CCK-8 assay; format: cell-based
# In short: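 HEK 293T cells were seeded at 5000 per well in DMEM with 10% FBS. Peptides were added at 0.78 to 50 μM for 48 h, and viability was read by CCK-8.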
# [7] = tested on: Influenza A virus (H1N1); assay: Inhibition of Influenza A virus (H1N1) neuraminidase at 25 uM using 4-MU-NANA as substrate after 60 mins by fluorescence method relative to control
# In short: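 Time-course format: neuraminidase incubated with peptide (25 μM) in the presence of 4-MU-NANA substrate for up to 180 min. Fluorescence intensity read at successive time points and expressed as inhibition ratio. Mean ± SD, n = 6.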
# [8] = Drug uptake in human HEK293T cells at 2 uM incubated for 12 hrs by HPLC analysis; format: ADME, cell-based; settings: hek-293t
# In short: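 HEK 293T cells were exposed to peptide at 2 μM for 12 h, washed twice with PBS and lysed; proteins were precipitated. Peptide was read by HPLC on a C18 column with 0.1% TFA in water and 0.1% TFA in 80% acetonitrile, gradient 14–34% B over 0–20 min, 1 mL min−1.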
# [9] = Binding affinity to influenza neuraminidase incubated for 2 hrs by ELISA; set-up: species or system Influenza A virus
# In short: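 His-tagged neuraminidase expressed in E. coli BL21 and Ni-affinity purified was immobilised and blocked with BSA. Biotinylated peptides at varied concentrations were bound at 37 °C for 2 h, followed by streptavidin-HRP for 1 h and HRP substrate for 15 min, then OD450. Kd came from fitting background-subtracted absorbance against peptide concentration.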
# [10] = tested on: Influenza A virus; assay: Antiviral activity against Influenza A virus (H1N1) infected in BALB/c mouse assessed as recovery of normal body weight at 1 mg/kg/day, iv measured after 6 days; format: functional, organism-based; settings: time 6.0 day; in short: as §1
# [11] = tested on: Influenza A virus; assay: Antiviral activity against Influenza A virus (H1N1) infected in BALB/c mouse assessed as decrease in IL6 expression at 1 mg/kg/day, iv measured on day 2 and day 4 by ELISA; format: functional, organism-based; settings: time 2-4 day; in short: as §2
# [12] = Drug uptake in human HEK293T cells at 2 uM measured upto 12 hrs by using rhodamine-labeled peptide by flow cytometric analysis; format: ADME, cell-based; settings: hek-293t
# In short: (§3)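 HEK 293T cells were given rhodamine-labelled peptides at 2 μM and sampled at 2, 4, 8 and 12 h. Cells were PBS-washed, fixed in 4% paraformaldehyde and DAPI-stained, then examined by laser scanning confocal microscopy and by FACS.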
# [13] = […] assessed as compound remaining after 18 hrs by RP-HPLC analysis; format: ADME, cell-free; settings: human, plasma
# [14] = Drug uptake in human HEK293T cells at 2 uM measured upto 12 hrs by using rhodamine-labeled peptide by DAPI staining based laser scanning confocal microscopic analysis; format: ADME, cell-based; settings: hek-293t; in short: as §3
# [15] = Hemolytic activity in rabbit red blood cells incubated for 60 mins; format: ADME, cell-based, Oryctolagus cuniculus, Erythrocyte; settings: red blood cells (erythrocytes)
# In short: (§4)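 Fibrinogen-free rabbit blood was mixed with 0.9% saline and centrifuged to give a 2% red cell suspension. Peptide solutions were combined with the suspension, kept 60 min at 37 °C and centrifuged. Supernatant OD600 gave hemolysis, and HC50 is the 50% hemolytic concentration.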
# [16] = tested on: Erythrocyte; assay: Hemolytic activity in rabbit red blood cells at 100 uM incubated for 60 mins; format: ADME, cell-based, Oryctolagus cuniculus; settings: 1 h; in short: as §4
# [17] = Inhibition of Influenza A virus (H1N1) neuraminidase using 4-MU-NANA as substrate preincubated for 1 hr followed by substrate addition and measured after 18 hrs by fluorescence method
# In short: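 Peptide dilutions were preincubated with diluted H1N1 virus for 1 h at 37 °C. 4-MU-NANA was then added and reactions ran 18 h at 37 °C. Released 4-methylumbelliferone was read by fluorescence (Ex 355/Em 460). IC50 is the peptide concentration reducing neuraminidase activity by 50%.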
# [18] = tested on: Influenza A virus; assay: Antiviral activity against Influenza A virus (H1N1) infected in BALB/c mouse assessed as decrease in TNF-alpha expression at 1 mg/kg/day, iv measured on day 2 and day 4 by ELISA; format: functional, organism-based; settings: time 2-4 day; in short: as §2
# [19] = tested on: Influenza A virus; assay: Antiviral activity against Influenza A virus (H1N1) infected in BALB/c mouse assessed as animal survival rate at 50 mg/kg/day, iv administered for 7 days and monitored for 15 days relative to control; format: functional; settings: time 7 day; in short: as §1
SMILES,Activity [1] [%],IC50 [2] [µM],Activity [3],IC50 [4] [µM],Activity [5],Activity [6],inhibition [7] [%],Drug uptake [8],Kd [9] [µM],Activity [10],Activity [11],Drug uptake [12],Stabilty [13],Drug uptake [14],HC50 at 1 h [15] [µM],Activity [16],IC50 [17] [µM],Activity [18],Activity [19] [%]
C[C@H](NC(=O)[C@@H]1CCCN1C(=O)[C@H](CCCCN)NC(=O)[C@@H](CCCNC(=N)N)NC(=O)[C@@H](CCCNC(=N)N)NC(=O)[C@H](N)CCC(=O)O)C(=O)N[C@@H](CCC(N)=O)C(=O)N1CCC[C@H]1C(=O)O,90,2.26,Active,1.46,Active,Non-Toxic,100,Active,0.011,Active,Active,Active,Stable,Active,25,Non-Toxic,4.25,Active,
C[C@H](NC(=O)[C@H](CCC(N)=O)NC(=O)[C@H](C)NC(=O)[C@H](Cc1c[nH]cn1)NC(=O)[C@H](CCCCN)NC(=O)[C@H](CCCNC(=N)N)NC(=O)[C@@H](CC(=O)O)NC(=O)[C@H](N)CCC(=O)O)C(=O)O,,3.08,,3.32,,,,,0.0366,,,,,,25,,< 25,,
CCC(CC)O[C@@H]1C=C(C(=O)O)C[C@H](N)[C@H]1NC(C)=O [OSELTAMIVIR CARBOXYLATE],,0.0113,,0.0056,,,,,,,,,,,,,,,100
C[C@H](NC(=O)[C@@H](NC(=O)[C@H](CCCCN)NC(=O)[C@H](Cc1c[nH]cn1)NC(=O)[C@H](Cc1ccccc1)NC(=O)[C@H](CCC(=O)O)NC(=O)[C@H](N)CCCCN)[C@@H](C)O)C(=O)N[C@@H](CCC(N)=O)C(=O)N1CCC[C@H]1C(=O)O,,16.6,,25.4,,,,,0.0286,,,,,,25,,< 25,,
CC(C)C[C@H](NC(=O)[C@@H](CCCNC(=N)N)NC(=O)[C@H](CCCCN)NC(=O)[C@H](N)Cc1c[nH]c2ccccc12)C(=O)N[C@@H](Cc1c[nH]cn1)C(=O)N[C@@H](Cc1c[nH]cn1)C(=O)N[C@@H](CCCCN)C(=O)N1CCC[C@H]1C(=O)N[C@@H](C)C(=O)O,,16,,17.9,,Non-Toxic,,,0.019,,,,,,25,Non-Toxic,< 25,,
CC(C)C[C@H](NC(=O)[C@@H]1CCCN1C(=O)[C@H](CCCNC(=N)N)NC(=O)[C@@H](CCCNC(=N)N)NC(=O)[C@@H](CCCNC(=N)N)NC(=O)[C@H](N)Cc1ccccc1)C(=O)N[C@@H](CCCNC(=N)N)C(=O)N[C@@H](C)C(=O)O,,22.7,,50.2,,Non-Toxic,,,,,,,,,25,Non-Toxic,,,
C[C@H](NC(=O)[C@@H]1CCCN1C(=O)[C@H](CCCCN)NC(=O)[C@@H](CCCNC(=N)N)NC(=O)[C@H](Cc1c[nH]cn1)NC(=O)CN)C(=O)N[C@@H](CCC(N)=O)C(=O)N1CCC[C@H]1C(=O)O,,28.4,,31.3,,,,,,,,,,,25,,< 25,,
C[C@H](NC(=O)[C@@H]1CCCN1C(=O)[C@H](CCCCN)NC(=O)[C@H](CCC(=O)O)NC(=O)[C@@H](CCC(=O)O)NC(=O)[C@H](N)CCC(=O)O)C(=O)N[C@@H](CCC(N)=O)C(=O)N1CCC[C@H]1C(=O)O,,36.1,,64.3,,,,,,,,,,,25,,,,
C[C@H](NC(=O)[C@@H](NC(=O)[C@H](CCCCN)NC(=O)[C@@H](Cc1c[nH]cn1)NC(=O)[C@@H](CC(=O)O)NC(=O)[C@@H](N)CC(=O)O)[C@@H](C)O)C(=O)N[C@@H](Cc1c[nH]cn1)C(=O)N[C@@H](CCC(N)=O)C(=O)O,,28.4,,48.2,,,,,0.0386,,,,,,25,,,,
C[C@H](NC(=O)[C@@H]1CCCN1C(=O)[C@H](CCCCN)NC(=O)[C@H](CCCNC(=N)N)NC(=O)[C@@H](Cc1c[nH]c2ccccc12)NC(=O)CN)C(=O)N[C@@H](CCC(N)=O)C(=O)N1CCC[C@H]1C(=O)O,,36,Active,27.5,Active,Non-Toxic,,Active,0.0277,Active,Active,Active,Stable,Active,25,Non-Toxic,,Active,
CSCC[C@H](NC(=O)[C@@H](NC(=O)[C@@H](CCCNC(=N)N)NC(=O)[C@@H](Cc1ccccc1)NC(=O)[C@H](N)CCC(=O)O)[C@@H](C)O)C(=O)N[C@H](C(=O)N[C@@H](Cc1c[nH]cn1)C(=O)N1CCC[C@H]1C(=O)N[C@@H](CCCCN)C(=O)O)C(C)C,,15.7,,23.8,,Non-Toxic,,,0.0203,,,,,,25,Non-Toxic,,,
